Assay: Toxicity liver stage against HepG2, at 10uM
Format: cell-based
Set-up: test concentration 10 uM, cell line HepG2-A16-CD81EGFP
Settings: human, HepG2-A16-CD81EGFP cells; read-out: INHIBITION
Summary of the method: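 Uninfected HepG2-A16-CD81EGFP cells, 3 × 10^3 per well, 1536-well, plated on prespotted compound at 10 μM final, parasite-free screening media added to match infected plates; puromycin 10 μM positive, DMSO 0.5% negative; run in parallel with 48 h PbLuc assay at 37 °C, 5% CO2; viability by CellTiter-Glo luminescence, normalized to controls.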

SMILES | cytotoxicity at 10 µM [%]
Cc1ccc2c(c1)c(C)cc(=O)n2CCC(=O)O | -5.6
Fc1ccc(-c2noc(CN3CCC(c4cc[nH]n4)CC3)n2)cc1 | 18.4
Cc1nn(-c2ccccn2)c(C)c1[C@@H]1C=C[C@@H](NC(=O)CCC(=O)O)C1 | 4.59
Cn1cnnc1SC1CCc2ccccc2NC1=O (stereo not given) | -0.373
COCCCN1C(=O)c2ccc(C(=O)NCCc3c[nH]cn3)cc2C1=O | -3.76
COc1ccc(OC)c(C(O)CN2CCN(c3cccc(C)c3)CC2)c1 (stereo not given) | 6.69
O=C(CCCSc1ccc(NC(=O)C2CC2)nn1)NCC1CCCO1 (stereo not given) | -4.45
CCCS(=O)(=O)N1CCN(c2cc(-n3cccc3)nc(C)n2)CC1 | 6.62
CC(=O)N1CCC(CSCc2ccco2)CC1 | 9.77
O=C(Cc1ccc(F)cc1)NCCNc1cc(N2CCCC2)cnn1 | -3.29
O=C(NCCc1ccccn1)[C@@]12CCO[C@@H]1CCN(c1ncccn1)C2 | 4.26
CS(=O)(=O)NCc1noc2c1CN(C(=O)c1ccsc1)CC2 | 7.86
Cc1noc([C@@H]2CCO[C@@H]3CCN(C(=O)Cc4ccsc4)C[C@@H]32)n1 | 10.4
COCC1CN(Cc2ccoc2)Cc2cn(CC3CCCC3)nc21 (stereo not given) | 4.32
Cn1cnc(S(=O)(=O)N2CCCn3cnc(CN4CCCC4)c3C2)c1 | 1.27
O=C(O)C1CCCN(C(=O)CCn2ccc3c(Br)cccc32)C1 (stereo not given) | 10.9
Cc1cc(C)cc(Nc2nc(C)cc(=O)n2CC(=O)NC(C)C)c1 | -7.3
Cn1c(=O)n(C)c2cc(C3SCC(=O)Nc4ccsc43)ccc21 (stereo not given) | 4.49
O=C([C@H]1C[C@H]2OCC[C@H]2N(C(=O)c2ccncc2)C1)N1CCCCO1 | -6.77
Cn1ccnc1SCC(=O)NCc1ccc2c(c1)CCC(=O)N2 | 7.66
O=C1CNc2ncnc(Nc3cnn(Cc4ccccc4)c3)c2N1 | 7.38
Cc1nn(C)c2c(N3CCCC3)nc(C3CC3)nc12 | 0.12

SMILES | cytotoxicity at 10 µM [%]
NC(=O)c1cccc(-c2cnc(C3CCCNC3)cn2)c1 (stereo not given) | -0.055
CNC(=O)CCc1cc(C)nc(C2CCN(c3cnccn3)CC2)c1 | 1.31
O=C1NC2(CCc3ccccc31)CCN(Cc1cccnc1)C2 (stereo not given) | 0.9
CNC(=O)c1cn[nH]c1C1CCCN1c1nc(C)cc(C)n1 (stereo not given) | 2.81
CCC(=O)N1CCC(c2nc(C)c3c(n2)N(C)CCC3)CC1 | 4.26
CC(C)Oc1cccc(CNC(=O)NC2(CO)CCCC2)c1 | -57.1
CC(C)c1cc(C(=O)N(c2ccc(F)cn2)C2CCOCC2)nn1C | -4.65
COc1ccc(S(=O)(=O)Nc2cccnc2-n2cncn2)c(C)c1 | 3.64
O=C1NCCCCC1NC(=O)N1CCCc2ccccc21 (stereo not given) | -3.49
CCC(=O)NC(c1ccc(C)cc1)c1cccc(S(C)(=O)=O)c1 (stereo not given) | -7.62
CCOc1ccc(NC(=O)NCCCN(C)S(C)(=O)=O)cc1C | 2.79
Cc1cccc(C)c1NC(=O)CNC(C)Cc1ccsc1 (stereo not given) | -6.12
CC(C)(C)OC(=O)N1CCC(NC2CC2)CC1 | -5.64
CCN1N=C(C(=O)N2CCCC(c3noc(C)n3)C2)CCC1=O (stereo not given) | -12.9
Cc1oc(-c2ccco2)nc1CC(=O)NCC(C)(C)N(C)C | -13.9
CSC(C)(C)CNC(=O)NC1CCC1 | -7.32
O=C(NC1CCN(c2cccc(OC(F)(F)F)c2)C1=O)C1CCC1 (stereo not given) | -3.11
Clc1cnccc1N1CCCOCC1 | -0.625
CCN1CCN(c2ccc(F)cc2C(C)NCc2cscn2)CC1 (stereo not given) | -10.3
CCCc1n[nH]c(C2CN(C(=O)CCn3nc(C)cc3C)CCO2)n1 (stereo not given) | -11.9
Cc1noc(C)c1CNCc1c(C(C)C)nn(C)c1N1CCOCC1 | 4.8
Cn1cc(Br)cc(NC(=O)CC(C)(C)C)c1=O | 5.82

SMILES | cytotoxicity at 10 µM [%]
CCC(CC)NC(=O)Cn1cc(C(N)=O)c(-c2ccccc2)n1 | -6.87
Cc1nnc(NCCc2nc3ccc(F)cc3n2C)c(C#N)c1C | -0.744
O=C(CCC1CCCCC1)NS(=O)(=O)CC1CC1 | -9.69
Cc1nn(C)c(C)c1CCC(=O)Nc1nnc(C2CC2)s1 | -10.1
CCCS(=O)(=O)N(C)C(=O)CCc1ccsc1 | 0.321
CCNC(=O)CCC(=O)Nc1ccc2nn(C(C)C)cc2c1 | -141
Cc1ccc(N2CCC(NCc3cnc(C4CCC4)s3)CC2)nc1 | 6.75
CC(C)C1CCN(C(=O)NCC(=O)N(C)CC(F)(F)F)CC1 | 20.7
CC(=O)N1CCN(C(=O)CNc2ccc3ncsc3c2)CC1 | -2.01
CN(CC1CCCC1)C(=O)c1cn(C)nc1-c1cccnc1 | -0.0402
Cc1csc(C2(NCC(O)COc3ccc(F)cc3)CCC2)n1 (stereo not given) | 14.9
CN(Cc1ccc(OC(F)F)cc1)C(=O)CS(=O)(=O)c1ccc(Cl)cc1 | 5.19
CCSc1cc(C(=O)NCc2ccccc2O)ccn1 | -3.81
CS(=O)(=O)NCc1nnc2n1CCN(Cc1cccs1)C2 | -1.57
Cc1nccn1CCCN1CCC2(CCC(=O)N(CC3CC3)C2)CC1 | 3.12
CCc1nc(CC2CN(c3ncnc4sc(C)c(C)c34)CCO2)no1 (stereo not given) | 11.9
O=C(c1cccc(Cl)c1)N1CC[C@@H](N2CCC(O)CC2)[C@H](O)C1 | -1.61
O=C(CCN1CCCC(CO)(CC2CC2)C1)NC1CCCCC1 (stereo not given) | 1.91
Cc1cc(C(=O)NCc2cccnc2N2CCCC(O)C2)[nH]n1 (stereo not given) | 4.52
CC(C)c1cc(NCC2(Cn3cccn3)CC2)nc(N)n1 | 3.19
COCc1cc(CN(C)C(=O)CCC(=O)Nc2cc(C)ccc2F)n[nH]1 | -14.5
CCCn1cnnc1CNC1CCSC1 (stereo not given) | -1.1

SMILES | cytotoxicity at 10 µM [%]
CC(C)Cn1c(=O)n(CCn2cc(Cl)cn2)c2cc(C(=O)O)cnc21 | 3.72
CCc1oc(C(=O)NCCc2nc(C(=O)O)cs2)cc1CN1CCCC1 | 19.3
CS(=O)(=O)N1CCC(Oc2ccc(C(=O)NCC3CCC3)cc2Cl)CC1 | 12
COCCCC1CCCCN1Cc1cnn(C)c1C1CC1 (stereo not given) | -2.52
Cc1nc2c(c(N(C)Cc3ccccc3-n3cccn3)n1)CCNCC2 | -11.2
CCCNc1ncc(-c2cc(C3CC3)nc(N)c2C#N)cn1 | 8.26
COC(=O)c1cc(OCC2CCC2)cc(C(=O)N[C@@H](C)CO)c1 | -2.18
Cc1cnc(CNC(=O)CCCn2cnc3ccccc3c2=O)cn1 | -7.2
Cc1ccc(-c2ccnc(NC(C)c3n[nH]c(C)n3)n2)c(C)n1 (stereo not given) | 2.83
Cc1nc2ccc(S(=O)(=O)Nc3c(C)nn(CC(=O)O)c3C)cc2s1 | -2.83
CNc1cc(C)nc(N2CCC3(CC2)[C@H](O)C[C@@H]3OC)n1 | -6.72
CCn1cc(CN2CCCN(C3Cc4ccccc4C3)CC2)c(C)n1 | -10.9
O=C(N[C@H]1COC[C@@H]1N1CCCC1)c1csc(-c2cccs2)n1 | 9.71
Cc1cc(N2CCN(Cc3ccc(C)o3)CC2)cc(C)n1 | -6.61
CC(C)C(NC(=O)Nc1ccccn1)c1cccs1 (stereo not given) | 2.27
COc1ccc(-c2nc(C(=O)NCC3CCOC3)cs2)cc1OC (stereo not given) | 2.39
CCOc1ccnc(N2CCN(C(=O)c3ccncc3)CC2)n1 | -4.6
O=C(CCC1CCCO1)NCc1ccccc1Cn1cncn1 (stereo not given) | -4.05
Cc1noc(C(C)N2CCN(Cc3ccco3)CC2)n1 (stereo not given) | -3.37
CCn1cc(NC(=O)NCC(c2ccc(OC)cc2)N(C)C)cn1 (stereo not given) | -2.4
O=S(=O)(NCc1ccccc1Cn1cncn1)N1CCCCCC1 | 0.512
Cc1cc(C)c(CNC(=O)N2CCCC2c2ccc(F)cc2)c(=O)[nH]1 (stereo not given) | 1.38

SMILES | cytotoxicity at 10 µM [%]
COC(=O)c1cccc(C(=O)NCc2ccc3c(c2)CCCN3C)c1 | -11.7
CN(Cc1ccsc1)C(=O)c1cccc(S(=O)(=O)NC(C)(C)C)c1 | -8.03
CN(C)C(CNC(=O)c1cc2c([nH]c1=O)CCCC2=O)c1ccsc1 (stereo not given) | -1.96
Cc1ccccc1-n1ncc(C(=O)N2CCCC2c2cnn(C)c2)c1C (stereo not given) | -4.84
NC(=O)CN1CCC(NC(=O)Nc2nccs2)CC1 | -5.9
CC(C(=O)N1CCN(c2ccccc2Cl)CC1)n1cncn1 (stereo not given) | 5.17
Cc1n[nH]c(C2CN(C(=O)Cn3ccccc3=O)CCO2)n1 (stereo not given) | 5.75
c1ccc(-c2cnc(CNCC3CCCN3c3cccnn3)o2)cc1 (stereo not given) | 1.56
CCc1nnc2n1CCN(Cc1csc(-c3ccc(C)o3)n1)C2 | -1.5
CC(C)c1cc(C(=O)NCC2CCCN(C(C)C)C2)n(C)n1 (stereo not given) | -1.75
CN(C)CCOC[C@H]1CC[C@H]2[C@H](CCN2C(=O)c2ccoc2)O1 | -81.5
Cn1cc(CN2CCC3(CC2)CCN(C(=O)c2cscn2)CC3)cn1 | -0.937
CCc1ccc(CN2CCC3(CC2)CN(c2cnn(C)c2)C(=O)CO3)o1 | 0.777
O=C(c1ccoc1)N1CCOCC2(CCN(C3CCOCC3)C2)C1 (stereo not given) | -6.11
O=C(C1=CCCC1)N1CCC[C@]2(C[C@@H](OCc3ccccn3)CO2)C1 | 9.79
O=S(=O)(C1CC1)N1CCO[C@@H]2CC(COCc3cccnc3)C[C@H]21 (stereo not given in full) | 7.01
COc1ccc(CN2C[C@@H](OCc3ccccn3)[C@H]3COC[C@H]32)cc1 | 3.63
Cc1ccc(CN2CCc3ncnc(C4CC4)c3CC2)s1 | 4.63
NC1(c2nc(C(F)(F)F)cc(=O)[nH]2)CCCCC1 | 11
CCC(=O)N1CCC[C@]2(C(=O)N(C)C)CN(c3ccccn3)C[C@@H]2C1 | 11.5
Cc1noc(C)c1CN1CC[C@@H]2O[C@H](COCC3CC3)CC[C@@H]21 | 5.65
O=C(CC1[C@H]2CN(C(=O)c3cccnc3)C[C@@H]12)Nc1cccnc1 (stereo not given in full) | 7.37

— ChEMBL document CHEMBL4513216, “Probing the Open Global Health Chemical Diversity Library for Multistage-Active Starting Points for Next-Generation Antimalarials” (ACS Infect Dis, 2020)
